ChEMBL document CHEMBL4033629, “Synthesis, biological evaluation and molecular modeling of 2-Hydroxyisoquinoline-1,3-dione analogues as inhibitors of HIV reverse transcriptase associated ribonuclease H and polymerase” (Eur J Med Chem, 2017)
pIC50: −log10 of the molar value. Active and inactive are the calls of the source. The calls are words filed in the database; no cut-off is given here.

What was measured:
[1] = Inhibition of full length HIV reverse transcriptase polymerase activity; set-up: species or system Human immunodeficiency virus
Outline: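 RT was pre-incubated with primer-template duplex before compound was tested. The IC50 is the concentration giving 50% inhibition. It is reported as mean ± SD from three independent experiments for some analogues, and as the mean of two independent experiments for others.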

[2] = system: Human immunodeficiency virus 1; assay: Antiviral activity against HIV1 3B infected in human CEM-SS cells assessed as inhibition of viral-induced cytopathic effect at 10 uM by colorimetric method; type: functional, cell-based
Outline: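 CEM-SS cells were mixed with HIV-1 IIIB and test compound at 10 µM and incubated 6 days. Virus was pre-titered so that virus control wells lost 70 to 95% of cell viability. Each plate had cell-only, virus, compound toxicity and compound colorimetric control wells. Protection from virus-induced cytopathic effect was read colorimetrically.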

[3] = Inhibition of full length HIV RT-RNase H activity using 18-nucleotide 3'-fluorescein-labeled RNA/5'-dabsyl-labeled DNA hybrid as substrate; set-up: species or system Human immunodeficiency virus
Outline: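 Duplex substrate reports random internal RNA cleavage. A known RNase H inhibitor served as positive control. IC50 is the concentration giving 50% inhibition, reported as the mean of two or three independent experiments.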

SMILES | pIC50 [1] | Activity [2] | pIC50 [3]
COc1cc2c(cc1-c1ccccc1)CC(=O)N(O)C2=O | 5.09 | inactive | 5.89
O=C1Cc2cc(-c3ccoc3)ccc2C(=O)N1O | 5.70 | inactive | 5.85
O=C1Cc2cc(-c3ccc4c(c3)OCO4)ccc2C(=O)N1O | 5.77 | inactive | 5.92
O=C1Cc2c(cccc2-c2ccco2)C(=O)N1O | 5.68 | inactive | 5.70
Cc1ccc(Cc2cccc3c2CC(=O)N(O)C3=O)cc1 | 5.10 | inactive | 6.00
O=C(Nc1ccc2c(c1)CC(=O)N(O)C2=O)c1ccccc1 | 6.40 | inactive | 6.70
O=C1Cc2c(cccc2-c2ccccc2)C(=O)N1O | < 4.60 | inactive | 5.85
O=C(Cc1ccc(F)cc1)Nc1ccc2c(c1)CC(=O)N(O)C2=O | 5.77 | inactive | 6.52
O=C(Nc1ccc2c(c1)CC(=O)N(O)C2=O)c1ccc(F)cc1 | 6.10 | inactive | 6.70
O=C1Cc2cc(-c3cccs3)ccc2C(=O)N1O | 5.77 | inactive | 5.77
O=C1Cc2ccc(-c3cc4ccccc4o3)cc2C(=O)N1O | 5.80 | inactive | 6.05
O=C1Cc2ccc(-c3ccc(F)c(F)c3)cc2C(=O)N1O | 5.55 | inactive | 5.70
O=C(Cc1ccccc1)Nc1ccc2c(c1)CC(=O)N(O)C2=O | 5.85 | inactive | 6.70
O=C1Cc2cc(-c3cccc4c3sc3ccccc34)ccc2C(=O)N1O | 5.80 | inactive | 5.74
COc1cc2c(cc1-c1ccc(F)cc1)CC(=O)N(O)C2=O | 5.43 | inactive | 5.85
O=C1Cc2cc(-c3ccco3)ccc2C(=O)N1O | 5.82 | inactive | 5.96
COc1cc2c(cc1-c1ccc(F)cc1F)CC(=O)N(O)C2=O | 5.54 | inactive | 5.80
O=C1Cc2c(Cc3ccc(C(F)(F)F)cc3)cccc2C(=O)N1O | 5.13 | inactive | 6.08
O=C1Cc2c(Cc3ccc(F)cc3F)cccc2C(=O)N1O | 5.03 | inactive | 6.09
O=C1Cc2ccc(I)cc2C(=O)N1O | 5.72 | inactive | 5.85
O=C1Cc2ccc(-c3cccs3)cc2C(=O)N1O | 5.60 | inactive | 5.77
O=C1Cc2cc(-c3csc4ccccc34)ccc2C(=O)N1O | 5.89 | inactive | 5.96
COc1cc2c(cc1-c1ccco1)CC(=O)N(O)C2=O | 5.21 | inactive | 5.80
O=C1Cc2c(cccc2-c2ccc(F)cc2F)C(=O)N1O | 4.60 | inactive | 5.82
O=C1Cc2cc(-c3cc4ccccc4o3)ccc2C(=O)N1O | 5.82 | inactive | 5.96
O=C1Cc2ccc(-c3ccco3)cc2C(=O)N1O | 5.89 | inactive | 5.92
O=C1Cc2cc(-c3ccc(F)c(F)c3)ccc2C(=O)N1O | 5.68 | inactive | 5.89
O=C1Cc2c(Cc3ccc(Br)cc3)cccc2C(=O)N1O | 5.85 | inactive | 6.22
